From ChEMBL document CHEMBL1133408, “5-Arylamino-2-methyl-4,7-dioxobenzothiazoles as inhibitors of cyclin-dependent kinase 4 and cytotoxic agents” (Bioorg Med Chem Lett, 2000)
Converted amounts (≈) assume the structure as drawn.

Legend:
A549 = assay: Inhibition of A549 cancer cell proliferation; type: functional, cell-based; conditions: Homo sapiens
Summary of the method: (§1)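 Cytotoxicity measured by sulforhodamine B (SRB) assay following NCI protocols. Human tumour cell lines: A 549 (non-small cell lung, from NCI), Col 1 (human colon carcinoma, from University of Illinois at Chicago surgical oncology), HL-60 (myeloid leukaemia, from ATCC) and HepG2 (hepatocarcinoma, from ATCC).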

[1] = biological target: Cyclin-dependent kinase 2 (Homo sapiens, UniProt P24941); assay: Inhibition of Cyclin-dependent kinase 2 (CDK2/cyclin A)
COLO1 = assay: Inhibition of Col1 cancer cell proliferation; type: functional, cell-based, Homo sapiens; summary of the method: as §1
[2] = biological target: Cyclin-dependent kinase 4 (Homo sapiens, UniProt P11802); assay: Inhibition of Cyclin-dependent kinase 4 (CDK4/cyclin Dl)
HL-60 = assay: Inhibition of HL60 cancer cell proliferation; type: functional, cell-based, Homo sapiens; summary of the method: as §1
HepG2 = assay: Inhibition of HepG2 cancer cell proliferation; type: functional, cell-based; conditions: Homo sapiens; summary of the method: as §1
[3] = Homo sapiens, COLO1, read-out: IC50
[4] = Homo sapiens, HL-60, read-out: IC50

Cyclin-dependent kinase 4, sequence (P11802 whole entry): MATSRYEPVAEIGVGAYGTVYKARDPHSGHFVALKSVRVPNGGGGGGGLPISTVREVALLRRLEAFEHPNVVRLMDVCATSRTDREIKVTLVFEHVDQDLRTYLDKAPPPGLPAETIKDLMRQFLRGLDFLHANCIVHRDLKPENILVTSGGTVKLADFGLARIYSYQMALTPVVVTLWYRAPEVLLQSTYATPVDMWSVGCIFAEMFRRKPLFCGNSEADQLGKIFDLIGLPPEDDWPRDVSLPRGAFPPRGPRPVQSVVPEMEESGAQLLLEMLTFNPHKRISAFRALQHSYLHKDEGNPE

Molecule	IC50 (A549) [µg/mL]	IC50 [1] [µM]	IC50 (COLO1; [3]) [µg/mL]	IC50 [2] [µM]	IC50 (HL-60; [4]) [µg/mL]	IC50 (HepG2) [µg/mL]	IC50 (COLO1; colo1) [µg/mL]	IC50 (HL-60; hl-60) [µg/mL]
Cc1nc2c(s1)C(=O)C=C(Nc1ccc(O)cc1)C2=O	0.7 (≈ 2.44 µM)	> 200	1.85 (≈ 6.46 µM)	6.7	0.26 (≈ 0.908 µM)	1.36 (≈ 4.75 µM)	–	–
Cc1nc2c(s1)C(=O)C=C(Nc1ccc(Br)cc1)C2=O	3.6 (≈ 10.3 µM)	> 200	6.57 (≈ 18.8 µM)	6.7	0.28 (≈ 0.802 µM)	2.78 (≈ 7.96 µM)	–	–
Cc1nc2c(s1)C(=O)C=C(Nc1ccc(I)cc1)C2=O	2.08 (≈ 5.25 µM)	> 200	2.08 (≈ 5.25 µM)	3	0.24 (≈ 0.606 µM)	1.95 (≈ 4.92 µM)	–	–
COc1ccc(NC2=CC(=O)c3sc(C)nc3C2=O)cc1	1.65 (≈ 5.49 µM)	> 200	2.01 (≈ 6.69 µM)	5.6	0.27 (≈ 0.899 µM)	1.39 (≈ 4.63 µM)	–	–
Cc1ccc(NC2=CC(=O)c3sc(C)nc3C2=O)cc1	0.61 (≈ 2.15 µM)	> 200	1.08 (≈ 3.8 µM)	6	0.3 (≈ 1.06 µM)	–	–	–
Cc1nc2c(s1)C(=O)C=C(Nc1ccccc1)C2=O	0.64 (≈ 2.37 µM)	> 200	1.93 (≈ 7.14 µM)	6	0.28 (≈ 1.04 µM)	1.3 (≈ 4.81 µM)	–	–
Cc1nc2c(s1)C(=O)C=C(Nc1ccc(Cl)cc1)C2=O	3.6 (≈ 11.8 µM)	> 200	20 (≈ 65.6 µM)	7	0.33 (≈ 1.08 µM)	3.23 (≈ 10.6 µM)	–	–
Cc1nc2c(s1)C(=O)C=C(Nc1ccc(F)cc1)C2=O	1.69 (≈ 5.86 µM)	> 200	1.94 (≈ 6.73 µM)	6.3	0.23 (≈ 0.798 µM)	1.51 (≈ 5.24 µM)	–	–
CCOc1ccc(NC2=CC(=O)c3sc(C)nc3C2=O)cc1	1.76 (≈ 5.6 µM)	> 200	2.09 (≈ 6.65 µM)	20	0.29 (≈ 0.922 µM)	1.53 (≈ 4.87 µM)	–	–
Cn1cnc2c(NCc3ccccc3)nc(NCCO)nc21 [OLOMOUCINE]	57 (≈ 191 µM)	–	87 (≈ 292 µM)	–	50 (≈ 168 µM)	–	–	–
CISPLATIN	–	–	–	–	–	–	1.38	0.7
